Key:
BCL6 mRNA = experiment: mRNA decay determination; format: cell-based, human; settings: OCI-Ly7; versus vehicle-treated cells
Outline: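 OCI-Ly7 cells pretreated 2 h with 0.5 μM test compound or control, then actinomycin D added for a time course. BCL6 mRNA quantified by QPCR against a standard curve, normalized to untreated cells; three independent experiments averaged to derive half-life.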

Pharmacokinetic = format: in vivo; settings: Farage xenograft mice, 75 mg per kg i.p.
Outline: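 Mice bearing 1 cm3 Farage xenografts received a single 75 mg/kg i.p. dose of test compound; killed at 6, 12 and 24 h alongside controls. Serum, tumor and normal tissues assayed for compound concentration by HPLC-MS.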

[1] = test system: Bcl6-dependent DLBCL cell lines; experiment: Growth inhibition determination; format: cell-based, human; settings: read-out: GI50 (concentration that inhibited the growth of the cell lines by 50% compared to control); 48 h; group of seven Bcl6-dependent DLBCL cell lines
Outline: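 Cells seeded so untreated controls stayed in exponential growth through the 48 h exposure, then treated with 0.1–10 μM test compound or water vehicle in 10% serum medium. Viability read by resazurin reduction fluorescence (560Ex/590Em), with viable cells calculated from a standard curve and 6 replicates per condition, and verified by sulforhodamine B or ATP luminescence. Values normalized to controls. Experiments in triplicate. GI50 taken from dose-effect curves and reported as mean with 95% CI.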

[2] = test system: Bcl6-independent DLBCL cell lines; experiment: Growth inhibition determination; format: cell-based, human; settings: read-out: GI50 (concentration that inhibited the growth of the cell lines by 50% compared to control); 48 h; group of four Bcl6-independent DLBCL cell lines
[3] = test system: primary human DLBCL cells; experiment: Primary cells treatment, viability; format: cell-based; settings: 2.5 μM; 48 h; versus vehicle-treated controls
Outline: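 Lymph node biopsies disrupted physically and separated by density gradient; cells kept in 80% RPMI/20% human serum with antibiotics, L-glutamine and HEPES. Exposed in triplicate to 2.5 μM test compound or water for 48 h. Viability read by ATP luminescence and dye exclusion, expressed as percent of vehicle control.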

SU-DHL6 xenograft = experiment: Mice xenotransplant study, SU-DHL6; format: in vivo, SCID mice; settings: 75 mg per kg per day; 20 days
Outline: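 Additional cohort of SCID mice with s.c. OCI-Ly7 or SU-DHL6 xenografts held until mean tumor volume reached 500 mm3, then given test compound i.p. for 20 days; tumor volume followed by caliper every other day.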

[4] = test system: Farage, OCI-Ly7 and SU-DHL4 DLBCL xenografts; experiment: Mice xenotransplant study, pooled; format: in vivo, SCID mice; settings: 75 mg per kg per day
Outline: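 Male SCID mice, 6–8 weeks old, injected s.c. in the left flank with 10^7 low-passage DLBCL cells. At palpable size (about 75–100 mm3, 24–33 days), pairs were randomized to vehicle or 75 mg/kg/day test compound i.p. (reconstituted in sterile water) for 10 days, n = 5 per arm per line. Caliper volume was measured every other day as (smallest diameter² × largest)/2. Mice were euthanized when ≥2 of 10 tumors reached 20 mm. Tumors were weighed and TUNEL-scored as apoptotic/total cells. Survival ran from treatment start to death or tenfold volume rise, by Kaplan-Meier with Cox's F test.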

Bcl6 [5] = experiment: Protein decay determination; format: cell-based, human; settings: OCI-Ly7; 0.5 µM PU-H71 after Cycloheximide 5 μM
Outline: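 OCI-Ly7 cells, control or test-compound treated, incubated with 5 μM cycloheximide over a time course. Bcl6 and actin immunoblotted at each point; Bcl6/actin ratio quantified by densitometry with untreated cells set at 100% and plotted against time.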

Toledo xenografts = experiment: Mice xenotransplant study, Toledo; format: in vivo, SCID mice; settings: Bcl6-independent; similar dose (75 mg per kg per day)
Bcl6 [6] = experiment: Bcl6 immunoblot in DLBCL cells; format: cell-based, human
Outline: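 Farage, OCI-Ly7 and SU-DHL4 cells exposed 24 h to 0.1, 0.25, 0.5 or 1 μM test compound; OCI-Ly7 also given 0.5 μM for 4, 6, 12, 18, 24 and 48 h. Compound added from concentrated stock to 10% serum medium. Lysates immunoblotted for Bcl6 with N-terminal (N3) and C-terminal (C19) antibodies, actin as loading control.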

[7] = Toxicity in xenografted mice; format: in vivo, SCID mice; settings: 75 mg per kg per day, 10 days
Outline: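 Xenografted SCID mice dosed i.p. at 75 mg/kg/day were weighed every other day. At euthanasia, blood was collected and tumors and other tissues were harvested, weighed and examined microscopically by pathologists.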

Mice toxicity studies = format: in vivo, Balb/c mice; settings: 50 or 75 mg per kg per day; 10 days
OCI-Ly7 xenografts = experiment: Mice xenotransplant study, OCI-Ly7; format: in vivo, SCID mice; settings: 75 mg per kg per day; 20 days

In the case of `CC(C)NCCCn1c(Sc2cc3c(cc2I)OCO3)nc2c(N)ncnc21` [PU-H71], the “increase in Bcl6 mRNA decay rate” value (BCL6 mRNA) was 32%, the “PU-H71 concentration in tumor” value (Pharmacokinetic; 6 h) was 42.1 µg/g and the “PU-H71 concentration in tumor” value (Pharmacokinetic; 12 h) was 27.6 µg/g. For the same molecule, the “PU-H71 concentration in tumor” value (Pharmacokinetic; 24 h) was 12 µg/g, the PU-H71 in serum (Pharmacokinetic; after the 6 h timepoint) was “undetectable” and the GI50 [1] was 1.39 µM. For the same molecule, the GI50 [2] was 71 µM, the “cases among 21 DLBCLs with greater than 25% loss of viability” value [3] was 19 and the tumor volume (SU-DHL6 xenograft) was no more than 100 mm^3. The “DLBCL size and weight compared to control” value ([4]; 10 days) was “potently reduced”, the “survival (tumor growth to critical mass as surrogate) v controls” value ([4]; n = 15, Cox's F test P < 0.0001) was “significantly prolonged” and the “time for relative Bcl6 protein abundance to decrease from 100% to 50%” value (Bcl6 [5]) was 5 h. For the same molecule, the “effect on xenograft growth” value (Toledo xenografts) was “no effect”, the Bcl6 protein abundance (Bcl6 [6]; 24 h, 0.1-1 μM, Farage, OCI-Ly7 and SU-DHL4) was “dose-dependent reduction” and the “Bcl6 protein (immunoblot, antibodies N3 and C19)” value (Bcl6 [6]; OCI-Ly7, 0.5 μM, after 18 h) was “barely detectable”. For the same molecule, the “toxicity from behavioral, macroscopic or microscopic standpoints” value [7] was “no evidence of toxicity”, the “hematologic, renal or hepatic toxicity (blood counts, chemistry, liver function, thyroid hormone)” value (Mice toxicity studies) was “no evidence of hematologic, renal or hepatic toxicity” and the “macroscopic or microscopic toxicity” value (Mice toxicity studies) was “no evidence of macroscopic or microscopic toxicity”. The “tumor volume in steady phase” value (OCI-Ly7 xenografts) was roughly 500 mm^3.

— article PMC2805915 (Nature medicine, 2009)
